Test results from ChEMBL document CHEMBL4725280, “Structural studies of triazole inhibitors with promising inhibitor effects against antibiotic resistance metallo-β-lactamases” (Bioorg Med Chem, 2020).
Values after ≈ are worked out from the molar mass of the structure shown. Active and inactive are the calls of the source. The rule behind the calls is not given here.

Experiments:
Beta-lactamase VIM-2 = Beta-lactamase VIM-2 (Pseudomonas aeruginosa, UniProt Q9K2N0); assay: Inhibition of beta lactamase VIM-2 in Pseudomonas aeruginosa 3015473 in presence of nitrocefin as reporter substrate measured after 5 mins by microplate spectrophotometry analysis
In short: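 Purified VIM-2 at 1 nM in 50 mM HEPES pH 7.2 with 100 µM ZnCl2 and 400 µg/ml BSA, preincubated with inhibitor (sixteen concentrations, 0–250 µM) for 5 min at 25 °C. Then 100 µM nitrocefin was added and absorbance was followed at 482 nm. Points were run in triplicate, and IC50 was taken from initial velocities by log[inhibitor]–response fitting.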

GIM-1 protein = GIM-1 protein (Pseudomonas aeruginosa, UniProt Q704V1); assay: Inhibition of beta lactamase GIM-1 in Pseudomonas aeruginosa in presence of nitrocefin as reporter substrate measured after 5 mins by microplate spectrophotometry analysis
Chain of GIM-1 protein (Q704V1 whole entry): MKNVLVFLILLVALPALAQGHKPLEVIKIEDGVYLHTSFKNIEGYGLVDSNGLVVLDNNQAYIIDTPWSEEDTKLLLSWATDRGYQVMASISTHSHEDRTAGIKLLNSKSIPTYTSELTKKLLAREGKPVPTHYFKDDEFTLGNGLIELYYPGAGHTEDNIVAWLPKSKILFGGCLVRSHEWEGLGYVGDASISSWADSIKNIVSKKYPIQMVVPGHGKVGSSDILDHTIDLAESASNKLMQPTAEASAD
In short: (§1)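 Purified recombinant enzyme (1 nM GIM-1 or NDM-1) in 50 mM HEPES pH 7.2, 100 µM ZnCl2, 400 µg/ml BSA, preincubated with inhibitor at 16 concentrations (0–250 µM) for 5 min at 25 °C. Reporter substrate added at 100 µM: nitrocefin for GIM-1 (A482), imipenem for NDM-1 (A300). Triplicates; IC50 from initial velocities by log[inhibitor]–response fit.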

[1] = target: Beta-lactamase VIM-2 (Pseudomonas aeruginosa) (UniProt Q9K2N0); assay: (§2) Inhibition of Pseudomonas aeruginosa 3015473 beta lactamase VIM-2 transfected in negative Escherichia coli SNO3 cells assessed as substrate hydrolysis using nitrocefin as substrate at 250 uM incubated for 20 mins measured every 1 mins for 3 hrs by cell-based microplate spectrophotometry analysis relative to control
In short: (§3)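 E. coli SNO3 (β-lactamase-negative) carrying pET26b(+) with blaVIM-2, blaGIM-1 or blaNDM-1; overnight culture adjusted to OD600 1 in LB, inhibitor 250 µM final, IPTG 0.8 mM final, 37 °C 20 min with shaking to induce. Nitrocefin added (1.6 mM final, in 50 mM HEPES pH 7.2, 100 µM ZnCl2), A482 read each minute for 3 h; duplicates.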

[2] = target: GIM-1 protein (Pseudomonas aeruginosa) (UniProt Q704V1); assay: as §2, with “aeruginosa” for “aeruginosa 3015473”, “GIM-1” for “VIM-2”; in short: as §3
Chain of GIM-1 protein (Pseudomonas aeruginosa) (Q704V1 as listed by the source): as the sequence (Q704V1 whole entry) above

Klebsiella pneumoniae = assay: as §2, with “Klebsiella pneumonia” for “Pseudomonas aeruginosa 3015473”, “NDM1” for “VIM-2”; in short: as §3
[3] = Inhibition of beta lactamase NDM1 in Klebsiella pneumoniae in presence of imipenem as reporter substrate measured after 5 mins by microplate spectrophotometry analysis; in short: as §1
[4] = target: Beta-lactamase VIM-2 (Pseudomonas aeruginosa) (UniProt Q9K2N0); assay: Synergistic Inhibition of beta lactamase VIM-2 in Pseudomonas aeruginosa K34-7 assessed colony formation by visual inspection in presence of 50 microM 2,5-Dichloro-N-((4-((cyclohexylamino)methyl)-1H-1,2,3-triazol-5-yl)methyl)benzenesulfonamide incubated for 20 hrs by two-fold dilution method
In short: (§4)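 Broth microdilution in Mueller Hinton broth against clinical isolates (P. aeruginosa VIM-2, K. pneumoniae NDM-1, E. coli VIM-29). Meropenem 2-fold series 256–0.0625 µg/mL, with inhibitor at 50 or 125 µM final; 5% DMSO control. Inoculum from 0.5 McFarland suspension in 0.85% NaCl diluted in MH broth, CFU checked on MH agar. 37 °C for 20 h; MIC read visually.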

[5] = target: Metallo-beta-lactamase type 2 (Klebsiella pneumoniae) (UniProt C7C422); assay: Synergistic Inhibition of beta lactamase NDM1 in Klebsiella pneumoniae K66-45 assessed colony formation by visual inspection in presence of 50 microM 2,5-Dichloro-N-((4-((cyclohexylamino)methyl)-1H-1,2,3-triazol-5-yl)methyl)benzenesulfonamide incubated for 20 hrs by two-fold dilution method; in short: as §4
Chain of Metallo-beta-lactamase type 2 (Klebsiella pneumoniae) (C7C422 whole entry): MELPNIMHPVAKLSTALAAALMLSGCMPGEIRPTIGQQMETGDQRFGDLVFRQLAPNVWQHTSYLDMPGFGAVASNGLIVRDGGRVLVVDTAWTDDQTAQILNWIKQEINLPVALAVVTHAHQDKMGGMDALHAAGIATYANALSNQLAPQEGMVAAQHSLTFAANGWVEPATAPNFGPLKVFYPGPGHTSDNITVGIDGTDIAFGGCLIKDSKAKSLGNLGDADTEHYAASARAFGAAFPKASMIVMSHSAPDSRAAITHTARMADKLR

Escherichia coli [6] = assay: Synergistic Inhibition of beta lactamase VIM-29 in Escherichia coli 50639799 assessed colony formation by visual inspection in presence of 50 microM 2,5-Dichloro-N-((4-((cyclohexylamino)methyl)-1H-1,2,3-triazol-5-yl)methyl)benzenesulfonamide incubated for 20 hrs by two-fold dilution method; in short: as §4
[7] = target: Beta-lactamase VIM-2 (Pseudomonas aeruginosa) (UniProt Q9K2N0); assay: Inhibition of beta lactamase VIM-2 in Pseudomonas aeruginosa K34-7 assessed colony formation by visual inspection incubated for 20 hrs by two-fold dilution method; in short: as §4
[8] = target: Metallo-beta-lactamase type 2 (Klebsiella pneumoniae) (UniProt C7C422); assay: Inhibition of beta lactamase NDM1 in Klebsiella pneumoniae K66-45 assessed colony formation by visual inspection incubated for 20 hrs by two-fold dilution method; in short: as §4
Escherichia coli [9] = assay: Inhibition of beta lactamase VIM-29 in Escherichia coli 50639799 assessed colony formation by visual inspection incubated for 20 hrs by two-fold dilution method; in short: as §4
[10] = target: Beta-lactamase VIM-2 (Pseudomonas aeruginosa) (UniProt Q9K2N0); assay: Synergistic Inhibition of beta lactamase VIM-2 in Pseudomonas aeruginosa K34-7 assessed colony formation by visual inspection in presence of 50 microM (5-((4-iodophenylsulfonamido)methyl)-1H-1,2,3-triazol-4-yl)methyl acetate incubated for 20 hrs by two-fold dilution method; in short: as §4
[11] = target: Metallo-beta-lactamase type 2 (Klebsiella pneumoniae) (UniProt C7C422); assay: Synergistic Inhibition of beta lactamase NDM1 in Klebsiella pneumoniae K66-45 assessed colony formation by visual inspection in presence of 125 microM N-((4-((cyclohexylamino)methyl)-1H-1,2,3-triazol-5-yl)methyl)-4-iodobenzenesulfonamide incubated for 20 hrs by two-fold dilution method; in short: as §4
[12] = target: Beta-lactamase VIM-2 (Pseudomonas aeruginosa) (UniProt Q9K2N0); assay: Synergistic Inhibition of beta lactamase VIM-2 in Pseudomonas aeruginosa K34-7 assessed colony formation by visual inspection in presence of 125 microM N-((4-((cyclohexylamino)methyl)-1H-1,2,3-triazol-5-yl)methyl)-4-iodobenzenesulfonamide incubated for 20 hrs by two-fold dilution method; in short: as §4
[13] = target: Metallo-beta-lactamase type 2 (Klebsiella pneumoniae) (UniProt C7C422); assay: Synergistic Inhibition of beta lactamase NDM1 in Klebsiella pneumoniae K66-45 assessed colony formation by visual inspection in presence of 125 microM N-((4-((adamantylamino)methyl)-1H-1,2,3-triazol-5-yl)methyl)-4-iodobenzenesulfonamide incubated for 20 hrs by two-fold dilution method; in short: as §4
[14] = target: Beta-lactamase VIM-2 (Pseudomonas aeruginosa) (UniProt Q9K2N0); assay: Synergistic Inhibition of beta lactamase VIM-2 in Pseudomonas aeruginosa K34-7 assessed colony formation by visual inspection in presence of 125 microM N-((4-((adamantylamino)methyl)-1H-1,2,3-triazol-5-yl)methyl)-4-iodobenzenesulfonamide incubated for 20 hrs by two-fold dilution method; in short: as §4
[15] = target: Metallo-beta-lactamase type 2 (Klebsiella pneumoniae) (UniProt C7C422); assay: Synergistic Inhibition of beta lactamase NDM1 in Klebsiella pneumoniae K66-45 assessed colony formation by visual inspection in presence of 50 microM (5-((4-iodophenylsulfonamido)methyl)-1H-1,2,3-triazol-4-yl)methyl acetate incubated for 20 hrs by two-fold dilution method; in short: as §4
Escherichia coli [16] = assay: Synergistic Inhibition of beta lactamase VIM-29 in Escherichia coli 50639799 assessed colony formation by visual inspection in presence of 50 microM (5-((4-iodophenylsulfonamido)methyl)-1H-1,2,3-triazol-4-yl)methyl acetate incubated for 20 hrs by two-fold dilution method; in short: as §4

SMILES	IC50 (Beta-lactamase VIM-2; read-out: IC50)	inhibition [1]	inhibition [2]	inhibition (Klebsiella pneumoniae)	IC50 (GIM-1 protein; read-out: IC50)	IC50 ([3]; read-out: IC50)	further results
O=S(=O)(NCc1[nH]nnc1CNC12CC3CC(CC(C3)C1)C2)c1cc(Cl)ccc1Cl	0.12 µM	inactive	21%	inactive	–	–	IC50 (GIM-1 protein): Nd(Insoluble)
COc1ccc(CSCc2nn[nH]c2CNS(=O)(=O)c2ccc(I)cc2)cc1	21 µM	45%	33%	34%	227 µM	–	–
NCc1nn[nH]c1CNS(=O)(=O)c1ccccc1	23 µM	29%	inactive	inactive	–	–	IC50 (GIM-1 protein): Not Active; IC50 [3]: Not Active
O=S(=O)(NCc1[nH]nnc1CNC(c1ccccc1)(c1ccccc1)c1ccccc1)c1ccc(I)cc1	> 250 µM	19%	3%	inactive	353 µM	81 µM	–
Cc1ccc(S(=O)(=O)NCc2[nH]nnc2CNC23CC4CC(CC(C4)C2)C3)cc1	2.3 µM	84%	inactive	inactive	83 µM	–	–
O=S(=O)(NCc1[nH]nnc1CNC1CCCCC1)c1cc(Cl)ccc1Cl	0.23 µM	94%	7%	inactive	–	98 µM	IC50 (GIM-1 protein): Not Active
Cc1ccc(S(=O)(=O)NCc2[nH]nnc2COC(C)(C)C)cc1	7.2 µM	60%	4.5%	inactive	128 µM	142 µM	–
C[C@@H](O)[C@H]1C(=O)N2C(C(=O)O)=C(S[C@@H]3CN[C@H](C(=O)N(C)C)C3)[C@H](C)[C@H]12	–	–	–	–	–	–	MIC [4]: 8 µg/mL; MIC [5]: 32 µg/mL; MIC (Escherichia coli [6]): 16 µg/mL; MIC [7]: 64 µg/mL (≈ 167 µM); MIC [8]: 32 µg/mL (≈ 83.4 µM); MIC (Escherichia coli [9]): 16 µg/mL (≈ 41.7 µM); MIC [10]: 1 µg/mL; MIC [11]: 64 µg/mL; MIC [12]: 8 µg/mL; MIC [13]: 32 µg/mL; MIC [14]: 16 µg/mL; MIC [15]: 64 µg/mL; MIC (Escherichia coli [16]): 1 µg/mL
COCc1nn[nH]c1CNS(=O)(=O)c1ccc(I)cc1	15 µM	51%	11%	inactive	169 µM	–	IC50 [3]: Not Active
Cc1ccc(S(=O)(=O)NCc2[nH]nnc2CNC2CCCCC2)cc1	1.5 µM	82%	2.3%	inactive	–	144 µM	IC50 (GIM-1 protein): Not Active
O=S(=O)(NCc1[nH]nnc1CNC1CCCCC1)c1ccc(I)cc1	0.067 µM	95%	3%	inactive	69 µM	148 µM	–
CC(=O)OCc1nn[nH]c1CNS(=O)(=O)c1ccc(I)cc1	23 µM	–	–	–	48 µM	231 µM	–
O=S(=O)(NCc1[nH]nnc1CNCc1ccccc1)c1ccc(I)cc1	–	–	–	–	–	–	IC50 (Beta-lactamase VIM-2): Nd(Insoluble)
CC(C)OCc1nn[nH]c1CNS(=O)(=O)c1ccc(I)cc1	0.53 µM	85%	11%	inactive	193 µM	–	IC50 [3]: Not Active
O=S(=O)(NCc1[nH]nnc1CNC12CC3CC(CC(C3)C1)C2)c1ccc(I)cc1	0.16 µM	96%	22%	17%	18 µM	–	–
